Assay results as given in ChEMBL document CHEMBL2331149, “Towards dual antithrombotic compounds - balancing thrombin inhibitory and fibrinogen GPIIb/IIIa binding inhibitory activities of 2,3-dihydro-1,4-benzodioxine derivatives through regio- and stereoisomerism” (Eur J Med Chem, 2013).

Legend:
[1] = organism: Homo sapiens; assay: Selectivity ratio of Ki for trypsin (unknown origin) to Ki for thrombin (unknown origin)
[2] = molecular target: Integrin alpha-V/beta-3 (Homo sapiens, UniProt P05106+P06756); assay: Inhibition of biotinylated fibrinogen binding to human alphavbeta3 integrin receptor after 2 hrs by solid-phase competitive displacement assay; type: protein-complex assay
Summary of the method: (§1)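 Solid-phase competition with isolated human receptor (GPIIb/IIIa or GPV/IIIa) adsorbed overnight at 4 °C in Tris/NaCl buffer with 1 mM Ca2+, Mg2+ and Mn2+, pH 7.4. Blocked with 1% BSA. Serially diluted compounds plus biotinylated human fibrinogen incubated 2 h at room temperature. Bound fibrinogen detected with peroxidase anti-biotin antibody and chemiluminescence. Duplicates, at least three runs; IC50 from sigmoid fit.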

[3] = molecular target: Integrin alpha-IIb/beta-3 (Homo sapiens, UniProt P05106+P08514); assay: Inhibition of biotinylated fibrinogen binding to human GP 2b/3a after 2 hrs by solid-phase competitive displacement assay; type: protein-complex assay; summary of the method: as §1
[4] = molecular target: Prothrombin (Homo sapiens, UniProt P00734); assay: Inhibition of thrombin (unknown origin) using S-2238 as substrate preincubated with enzyme for 15 mins prior to substrate addition measured every 10 s by amidolytic method
Summary of the method: (§2)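 Chromogenic amidolytic assay read at 405 nm, 25 °C, with final enzyme levels: thrombin 0.5 NIH E/mL with S-2238 at 20 and 40 µM; factor Xa 1 mBAEE E/mL with S-2222 at 100 and 200 µM; trypsin 0.5 nkat/mL with S-2222 at 50 and 100 µM. Inhibitor diluted from DMSO stock to 0.5–100 µM, three concentrations, triplicate. Ki by Cheng–Prusoff from initial rates, averaged over all combinations.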

[5] = molecular target: Trypsin (Homo sapiens, UniProt P07477+P07478+P35030); assay: Inhibition of trypsin (unknown origin) using S-2222 as substrate preincubated with enzyme for 15 mins prior to substrate addition measured every 10 s by amidolytic method; type: protein assay; summary of the method: as §2
[6] = molecular target: Coagulation factor X (Homo sapiens, UniProt P00742); assay: Inhibition of factor 10a (unknown origin) using S-2222 as substrate preincubated with enzyme for 15 mins prior to substrate addition measured every 10 s by amidolytic method; summary of the method: as §2
[7] = organism: Homo sapiens; assay: Selectivity ratio of Ki for factor 10a (unknown origin) to Ki for thrombin (unknown origin)

SMILES | Ratio Ki [1] | IC50 [2] [µM] | IC50 [3] [µM] | Ki [4] [nM] | Ki [5] [µM] | Ki [6] [nM] | Ratio Ki [7]
CCOC(=O)C(=O)N(Cc1ccccc1)c1ccc2c(c1)OC[C@H](COc1ccc(C(=N)N)cc1)O2.O=C(O)C(F)(F)F | 0.65 | > 200 | > 200 | 436 | 0.283 | 1510 | 3.46
N=C(N)c1ccc(OC[C@@H]2COc3cc(N(Cc4ccccc4)C(=O)C(=O)O)ccc3O2)cc1 | 0.3 | > 200 | 1.21 | 5180 | 1.55 | 5190 | 1.3
CCOC(=O)C(=O)N(Cc1ccccc1)c1ccc2c(c1)O[C@@H](COc1ccc(C(=N)N)cc1)CO2.O=C(O)C(F)(F)F | 2.71 | > 200 | > 200 | 77.8 | 0.21 | 2700 | 35.9
CCOC(=O)C(=O)N(Cc1ccccc1)c1ccc2c(c1)O[C@H](COc1ccc(C(=N)N)cc1)CO2.O=C(O)C(F)(F)F | 1.32 | > 200 | > 200 | 675 | 0.894 | 637 | 0.95
CCOC(=O)C(=O)N(Cc1ccccc1)c1ccc2c(c1)OC[C@@H](COc1ccc(C(=N)N)cc1)O2.O=C(O)C(F)(F)F | 0.39 | > 200 | > 200 | 1650 | 0.644 | 2150 | 1.3
N=C(N)c1ccc(OC[C@H]2COc3cc(N(Cc4ccccc4)C(=O)C(=O)O)ccc3O2)cc1 | 0.28 | > 200 | 0.665 | 1670 | 0.463 | 1960 | 1.17
N=C(N)c1ccc(OC[C@@H]2COc3ccc(N(Cc4ccccc4)C(=O)C(=O)O)cc3O2)cc1 | 0.51 | > 200 | 17.6 | 2690 | 1.37 | 1270 | 0.47
N=C(N)c1ccc(OC[C@H]2COc3ccc(N(Cc4ccccc4)C(=O)C(=O)O)cc3O2)cc1 | 1 | > 200 | 42.6 | 266 | 0.267 | 5080 | 19.1
